# Source: PMC11700703 (Nature cardiovascular research, 2024)
# “Also recorded” adds a separate entry of the source.
# Key:
# [1] = biological target: cTnI binding to immune-captured ATP synthase (UniProt P19429+P31399); assay: Inhibition of cTnI binding to ATP synthase by ELISA; assay type: rat heart mitochondria; recombinant human cTnI; conditions: P888 2μM
# Procedure, shortened: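 ELISA on anti-ATP synthase antibody plates blocked with 2% BSA. Plates were co-incubated with solubilized rat heart mitochondria (4 μg) and recombinant human cTnI (2 μg) ± test peptide (2 μM). After washing, bound cTnI was detected with HRP anti-cTnI antibody (1:5000, 1 h), then TMB, stopped with 2N sulfuric acid; absorbance at 450 nm.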
# [2] = system: mitochondria of rat hearts after myocardial IR; assay: Rat in vivo LAD ligation IR: mitochondrial oxygen consumption after IR; conditions: 3mg/kg IP at reperfusion, 24 hours after reperfusion, n=15
# [3] = system: F1FO-ATP synthase (ATPase activity); assay: F1FO-ATPase activity assay; assay type: biochemical, rat; conditions: P888 (2μM) co-incubation with cTnI (2μg); n=3 independent experiments
# Procedure, shortened: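 Rat heart mitochondria (4 μg, solubilized) were captured on anti-ATP synthase antibody plates and co-incubated with recombinant human cTnI (2 μg) ± test peptide (2 μM). Absorbance was read over 120 min. Oligomycin served as negative control. n=3 independent experiments, each in 3–4 replicates; two-way ANOVA with Sidak correction.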
# cTnI binding to immune-captured ATP synthase, sequence (P19429 whole entry): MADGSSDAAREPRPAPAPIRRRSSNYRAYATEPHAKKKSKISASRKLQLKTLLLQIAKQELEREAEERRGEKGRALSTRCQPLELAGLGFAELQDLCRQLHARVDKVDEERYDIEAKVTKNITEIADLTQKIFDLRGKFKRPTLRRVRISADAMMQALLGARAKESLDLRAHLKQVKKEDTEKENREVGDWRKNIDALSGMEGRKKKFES
# cTnI binding to immune-captured ATP synthase, sequence (P31399 2-161 limits assumed): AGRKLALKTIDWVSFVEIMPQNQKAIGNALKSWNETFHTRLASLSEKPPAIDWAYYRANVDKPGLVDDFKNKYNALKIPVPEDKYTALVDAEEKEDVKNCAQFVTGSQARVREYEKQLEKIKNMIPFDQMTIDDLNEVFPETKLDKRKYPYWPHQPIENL
substance,measurement,setting,value
A2GRKLALKTI11 [P888],inhibition of cTnI binding to the immune-captured ATP synthase,"[1]; cTnI (2μg), n=3",~ 78%
same,inhibition of cTnI binding to ATP synthase,"[1]; n=3, result in words",binding is inhibited in the presence of P888; also recorded: inhibited cTnI binding to ATP synthase
same,mitochondrial respiration after IR,[2],no significant effect of P888 on mitochondrial function
same,prevention of cTnI-induced increase in ATPase activity,[3],blocked the cTnI-induced increase in ATPase activity; also recorded: P888 co-incubation prevents this effect; also recorded: inhibited cTnI-induced increase in ATPase activity in vitro
